Measured values from different studies.
Target: Tyrosine-protein kinase ITK/TSK (ITK, Homo sapiens, UniProt Q08881)
One construct used (Q08881 1-620): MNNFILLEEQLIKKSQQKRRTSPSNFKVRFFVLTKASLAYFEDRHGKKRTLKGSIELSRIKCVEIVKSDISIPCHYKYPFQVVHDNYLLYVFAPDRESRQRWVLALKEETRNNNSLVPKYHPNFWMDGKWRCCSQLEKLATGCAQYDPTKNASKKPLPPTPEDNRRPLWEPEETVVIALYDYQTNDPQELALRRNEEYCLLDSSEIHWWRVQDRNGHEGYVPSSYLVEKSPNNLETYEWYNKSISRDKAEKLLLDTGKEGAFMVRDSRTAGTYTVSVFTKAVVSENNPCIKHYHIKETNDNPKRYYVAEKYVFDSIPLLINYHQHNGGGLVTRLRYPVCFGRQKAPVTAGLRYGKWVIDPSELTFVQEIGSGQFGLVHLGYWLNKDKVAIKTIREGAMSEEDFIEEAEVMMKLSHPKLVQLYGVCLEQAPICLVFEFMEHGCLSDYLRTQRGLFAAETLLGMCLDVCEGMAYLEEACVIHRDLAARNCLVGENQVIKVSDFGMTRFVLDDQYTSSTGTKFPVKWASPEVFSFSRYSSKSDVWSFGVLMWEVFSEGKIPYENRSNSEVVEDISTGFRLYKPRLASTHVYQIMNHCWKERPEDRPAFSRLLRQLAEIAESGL

Compound	observed	technique	concentration	remaining binding [%]
N[C@H]1CCN(c2nccc(-c3cnn4ncccc34)n2)C1	binding	–	1 µM	100
COc1ncc2cc3ccccc3nc2c1C#N	cell-free assay	competition with immobilised ligand	5 µM	97
CN(c1nccc(-c2cnn3ncccc23)n1)C1CC1	binding	–	1 µM	100
CC(=O)C1=C(C)N(c2cccc(C(F)(F)F)c2)C(=O)N[C@@H]1c1ccc(C#N)nc1	cell-free assay	competition with immobilised ligand	1 µM	90.4
O=C(NCCCN1CCOCC1)c1ccc(Nc2ncc(Cl)c(-c3ccc(Cl)s3)n2)cc1	binding	competition with immobilised ligand	1 µM	40
CN(C)c1nccc(-c2cnn3ncccc23)n1	binding	–	1 µM	100
c1cncc(-c2cccc(Nc3nccc(NC4CCCCC4)n3)c2)c1	binding	competition with immobilised ligand	10 µM	80
O=C(NCC1CCOCC1)c1n[nH]cc1NC(=O)c1c(F)cccc1F	binding	competition with immobilised ligand	1 µM	100
Cc1nccc(COC(=O)N2C[C@@H]3[C@@H](CNC(=O)c4ccc5[nH]nnc5c4)[C@@H]3C2)n1	cell-free assay	competition with immobilised ligand	1 µM	100
CN(C)c1ncc(F)c(-c2cnn3ncccc23)n1	binding	–	1 µM	100
COc1ccc2c(c1)O[C@H](c1ccc(OC)c(OC)c1)C[C@@H]2NC(=O)C1(c2ccc3c(c2)OC(F)(F)O3)CC1	cell-free assay	competition with immobilised ligand	1 µM	100
CNC(=O)[C@@H]1CC[C@@H](n2c(-c3ccc4cnccc4c3)nc3ccc(C(=O)NCc4cccc(C(N)=O)c4)cc32)C1	binding	competition with immobilised ligand	1 µM	99
O=C(NCCCN1CCOCC1)c1ccc(Nc2nccc(-c3cc4ccccc4s3)n2)cc1	binding	competition with immobilised ligand	1 µM	100
C[C@H]1CCN(c2nccc(-c3cnn4ncccc34)n2)C1	binding	–	1 µM	93
CCC(=N\O)/C(C)=C/c1ccc(F)cc1	cell-free assay	competition with immobilised ligand	1 µM	90
O=C(c1ccc(Nc2ncc(Cl)c(-c3cc4ccccc4s3)n2)cc1)N1CCC(N2CCCC2)CC1	binding	competition with immobilised ligand	1 µM	50
Cc1c(NC(=O)c2cc(C(N)=O)nc3cc(F)ccc23)c(C(F)(F)F)nn1Cc1ccc(C#N)cc1	cell-free assay	competition with immobilised ligand	1 µM	78
CN(CCCC(F)(F)F)c1nccc(-c2cnn3ncccc23)n1	binding	–	1 µM	95
C[C@H](c1ccnc(Nc2nc3ccc(-c4cc(N(C)C)ncn4)cc3[nH]2)c1)N1CCN(C(=O)CC(F)(F)F)CC1	cell-free assay	competition with immobilised ligand	0.1 µM	100
CCN1CCN(Cc2ccc(C(=O)Nc3ccc(C)c(Oc4ccc5c(c4)CC(=O)N5)c3)cc2C(F)(F)F)CC1	binding	competition with immobilised ligand	1 µM	72
